Measurements as given in ChEMBL document CHEMBL3259628, “Discovery of novel 2-((pyridin-3-yloxy)methyl)piperazines as α7 nicotinic acetylcholine receptor modulators for the treatment of inflammatory disorders” (J Med Chem, 2014).
pEC50, pIC50, pKi: −log10 of the molar value. Active and inactive are the calls of the source. The rule behind the calls is not given here.

How the values were obtained:
[1] = Oral bioavailability in mouse at 5 mg/kg; type: ADME, organism-based; details: in vivo
Mus musculus [2] = test: Antiinflammatory activity against ovalbumin-induced allergic lung inflammation BALB/c mouse model assessed as reduction in total blood cells in brochoalveolar lavage fluid at 1 mg/kg, po qd administered on day 29 to 31 post ovalbumin challenge measured 8 hrs post last challenge relative to vehicle-treated control; type: functional
Procedure, shortened: (§1)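 Balb/c mice sensitized with ovalbumin by IP injection on days 1 and 14, then challenged intranasally with 100 μg ovalbumin on days 29, 30 and 31. Compound in saline given orally starting 30 min before each challenge; groups of six mice. Sham groups were saline-sensitized and allergen-challenged. BAL taken 8 h after the last challenge, with differential cell counts on slides.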

[3] = Clearance in mouse at 1 mg/kg, iv; type: ADME, organism-based; set-up: dose 1 mg/kg, route intravenous; details: in vivo
[4] = biological target: T1, Neuronal acetylcholine receptor; alpha4/beta2 (Homo sapiens, UniProt P17787+P43681); test: Inhibition of human alpha4beta2 nAChR by binding assay
T1 sequence (P17787 whole entry): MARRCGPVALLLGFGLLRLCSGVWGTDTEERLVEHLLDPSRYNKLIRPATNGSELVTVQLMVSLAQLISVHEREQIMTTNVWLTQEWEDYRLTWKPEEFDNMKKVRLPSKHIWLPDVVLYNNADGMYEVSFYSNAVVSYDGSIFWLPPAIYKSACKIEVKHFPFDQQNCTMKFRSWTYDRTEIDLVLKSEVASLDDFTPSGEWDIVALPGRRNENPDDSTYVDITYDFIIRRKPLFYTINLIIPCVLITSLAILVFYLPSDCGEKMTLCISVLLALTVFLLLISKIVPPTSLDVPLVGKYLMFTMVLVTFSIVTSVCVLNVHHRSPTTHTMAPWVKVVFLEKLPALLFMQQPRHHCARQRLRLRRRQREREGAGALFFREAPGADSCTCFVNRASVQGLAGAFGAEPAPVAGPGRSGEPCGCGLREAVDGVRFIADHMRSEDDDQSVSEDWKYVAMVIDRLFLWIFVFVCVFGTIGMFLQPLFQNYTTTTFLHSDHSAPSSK
T1 sequence (P43681 whole entry): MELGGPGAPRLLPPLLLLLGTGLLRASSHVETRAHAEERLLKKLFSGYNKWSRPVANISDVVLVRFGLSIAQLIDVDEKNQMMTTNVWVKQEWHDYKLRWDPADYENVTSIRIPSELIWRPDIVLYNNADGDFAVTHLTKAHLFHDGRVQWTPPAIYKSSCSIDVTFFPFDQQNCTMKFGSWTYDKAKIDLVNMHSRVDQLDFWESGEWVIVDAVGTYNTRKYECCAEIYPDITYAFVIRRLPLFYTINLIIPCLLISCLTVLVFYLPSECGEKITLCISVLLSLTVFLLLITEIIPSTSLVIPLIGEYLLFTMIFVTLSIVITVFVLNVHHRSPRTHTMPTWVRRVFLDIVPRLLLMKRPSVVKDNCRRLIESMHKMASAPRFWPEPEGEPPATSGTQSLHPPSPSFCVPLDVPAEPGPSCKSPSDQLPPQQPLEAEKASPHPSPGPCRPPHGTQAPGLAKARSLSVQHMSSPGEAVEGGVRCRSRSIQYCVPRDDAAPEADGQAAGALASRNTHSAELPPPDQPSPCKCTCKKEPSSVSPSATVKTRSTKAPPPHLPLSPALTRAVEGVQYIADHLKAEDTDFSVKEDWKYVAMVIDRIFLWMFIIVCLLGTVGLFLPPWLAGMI

[5] = Half life in mouse at 5 mg/kg, po; type: ADME, organism-based; set-up: dose 5 mg/kg, route oral; details: in vivo
[6] = biological target: T1, Neuronal acetylcholine receptor; alpha4/beta2; test: Agonist activity at human alpha4beta2 nAChR expressed in Xenopus oocytes by voltage clamp method; type: cell-based
[7] = biological target: Acetylcholine receptor; alpha1/beta1/delta/gamma (Homo sapiens) (UniProt P02708+P07510+P11230+Q07001); test: Inhibition of alpha1beta1gammadelta nAChR (unknown origin) at 10 uM; type: protein-complex assay
Procedure, shortened: (§2)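 Receptor, ion channel and transporter binding panel run at Cerep in duplicate. Percent inhibition measured at 10 μM compound.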

Mus musculus [8] = test: Antiinflammatory activity against ovalbumin-induced allergic lung inflammation BALB/c mouse model assessed as reduction in eosinophils in brochoalveolar lavage fluid at 1 mg/kg, po qd administered on day 29 to 31 post ovalbumin challenge measured 8 hrs post last challenge relative to vehicle-treated control; type: functional; procedure, shortened: as §1
Mus musculus [9] = test: Antiinflammatory activity against ovalbumin-induced allergic lung inflammation BALB/c mouse model assessed as reduction in total blood cells in brochoalveolar lavage fluid at 5 mg/kg, po qd administered on day 29 to 31 post ovalbumin challenge measured 8 hrs post last challenge relative to vehicle-treated control; type: functional; procedure, shortened: as §1
CYP2C19 = CYP2C19 (Homo sapiens, UniProt P33261); test: Inhibition of CYP2C19 (unknown origin) at 10 uM; type: ADME
CYP2C19, sequence (P33261 whole entry, canonical isoform): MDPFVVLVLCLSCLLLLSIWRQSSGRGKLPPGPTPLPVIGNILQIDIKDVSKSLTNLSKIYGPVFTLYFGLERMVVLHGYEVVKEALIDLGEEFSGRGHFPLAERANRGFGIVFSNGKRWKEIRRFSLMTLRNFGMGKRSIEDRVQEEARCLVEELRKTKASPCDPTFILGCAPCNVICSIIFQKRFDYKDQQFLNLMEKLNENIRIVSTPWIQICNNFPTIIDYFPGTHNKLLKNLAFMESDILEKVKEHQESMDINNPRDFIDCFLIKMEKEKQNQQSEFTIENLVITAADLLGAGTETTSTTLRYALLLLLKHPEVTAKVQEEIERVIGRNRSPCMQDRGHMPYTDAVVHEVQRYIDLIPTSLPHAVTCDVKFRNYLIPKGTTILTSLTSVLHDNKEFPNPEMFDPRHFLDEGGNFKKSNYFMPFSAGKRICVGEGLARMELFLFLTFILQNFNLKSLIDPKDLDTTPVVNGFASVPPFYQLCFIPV
Procedure, shortened: (§3)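 Each of five Cyp isoforms assayed with single probe substrates rather than a substrate cocktail. Run in duplicate at Cerep. IC50 lines come from a 5-concentration titration curve.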

CYP2D6 = CYP2D6 (Homo sapiens, UniProt P10635); test: Inhibition of CYP2D6 (unknown origin) at 10 uM; type: ADME; procedure, shortened: as §3
CYP2D6, sequence (P10635 whole entry): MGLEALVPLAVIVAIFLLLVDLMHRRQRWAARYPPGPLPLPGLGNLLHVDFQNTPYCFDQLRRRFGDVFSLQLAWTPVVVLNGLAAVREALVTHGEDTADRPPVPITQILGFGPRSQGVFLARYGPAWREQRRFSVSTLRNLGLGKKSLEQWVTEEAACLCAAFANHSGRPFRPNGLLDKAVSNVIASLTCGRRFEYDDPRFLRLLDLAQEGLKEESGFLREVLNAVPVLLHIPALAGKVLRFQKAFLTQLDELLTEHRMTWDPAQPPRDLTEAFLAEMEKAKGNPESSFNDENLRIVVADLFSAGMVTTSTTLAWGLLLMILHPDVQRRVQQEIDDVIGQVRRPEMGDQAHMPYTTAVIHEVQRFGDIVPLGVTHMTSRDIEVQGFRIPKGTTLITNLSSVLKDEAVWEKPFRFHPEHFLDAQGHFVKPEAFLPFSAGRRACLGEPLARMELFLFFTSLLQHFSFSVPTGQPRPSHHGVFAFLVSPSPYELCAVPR

Mus musculus [10] = test: Antiinflammatory activity against ovalbumin-induced allergic lung inflammation BALB/c mouse model assessed as reduction in neutrophils in brochoalveolar lavage fluid at 1 mg/kg, po qd administered on day 29 to 31 post ovalbumin challenge measured 8 hrs post last challenge relative to vehicle-treated control; type: functional; details: Bronchoalveolar lavage; procedure, shortened: as §1
CYP2C9 = CYP2C9 (Homo sapiens, UniProt P11712); test: Inhibition of CYP2C9 (unknown origin) at 10 uM; type: ADME; procedure, shortened: as §3
CYP2C9, sequence (P11712 whole entry): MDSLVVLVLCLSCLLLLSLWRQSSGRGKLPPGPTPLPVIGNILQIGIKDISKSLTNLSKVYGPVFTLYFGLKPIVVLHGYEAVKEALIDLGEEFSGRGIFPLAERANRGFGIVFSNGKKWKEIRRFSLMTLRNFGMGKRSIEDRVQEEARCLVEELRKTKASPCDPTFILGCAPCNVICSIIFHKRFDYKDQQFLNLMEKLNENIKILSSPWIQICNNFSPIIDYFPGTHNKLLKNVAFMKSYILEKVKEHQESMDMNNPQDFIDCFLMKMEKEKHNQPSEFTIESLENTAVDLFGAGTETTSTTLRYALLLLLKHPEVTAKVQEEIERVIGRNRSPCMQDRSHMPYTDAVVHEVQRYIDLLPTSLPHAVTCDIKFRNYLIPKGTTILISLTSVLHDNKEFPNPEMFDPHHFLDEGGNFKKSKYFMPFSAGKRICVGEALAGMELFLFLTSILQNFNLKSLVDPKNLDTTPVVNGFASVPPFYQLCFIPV

CYP1A2 = biological target: T2, CYP1A2 (Homo sapiens, UniProt P05177); test: Inhibition of CYP1A2 (unknown origin) at 10 uM; type: ADME; procedure, shortened: as §3
T2 sequence (P05177 whole entry): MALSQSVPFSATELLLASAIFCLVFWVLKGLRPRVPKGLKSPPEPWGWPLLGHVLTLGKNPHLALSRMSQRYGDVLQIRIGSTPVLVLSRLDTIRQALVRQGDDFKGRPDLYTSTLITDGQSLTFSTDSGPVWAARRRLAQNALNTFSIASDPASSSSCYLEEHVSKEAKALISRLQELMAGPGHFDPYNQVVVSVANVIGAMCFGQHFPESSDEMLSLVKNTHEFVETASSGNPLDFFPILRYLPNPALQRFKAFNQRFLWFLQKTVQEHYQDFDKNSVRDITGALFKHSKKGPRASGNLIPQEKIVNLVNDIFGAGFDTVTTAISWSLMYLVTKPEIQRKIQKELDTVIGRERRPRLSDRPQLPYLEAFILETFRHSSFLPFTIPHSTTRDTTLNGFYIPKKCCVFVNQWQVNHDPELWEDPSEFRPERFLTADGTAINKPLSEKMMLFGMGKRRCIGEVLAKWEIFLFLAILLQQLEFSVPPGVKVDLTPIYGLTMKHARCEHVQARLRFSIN

[11] = biological target: T3, Neuronal acetylcholine receptor subunit alpha-7 (Homo sapiens, UniProt P36544); test: Agonist activity at human alpha7 nAChR expressed in Xenopus oocytes by voltage clamp method; type: cell-based
[12] = Half life in mouse at 1 mg/kg, iv; type: ADME, organism-based; set-up: dose 1 mg/kg, route intravenous; details: in vivo
Mus musculus [13] = test: Antiinflammatory activity against ovalbumin-induced allergic lung inflammation BALB/c mouse model assessed as reduction in eosinophils in brochoalveolar lavage fluid at 5 mg/kg, po qd administered on day 29 to 31 post ovalbumin challenge measured 8 hrs post last challenge relative to vehicle-treated control; type: functional, organism-based; set-up: dose 5 mg/kg; procedure, shortened: as §1
[14] = Cmax in mouse at 5 mg/kg, po; type: ADME, organism-based; set-up: dose 5 mg/kg, route oral; details: in vivo
Mus musculus [15] = test: Antiinflammatory activity against ovalbumin-induced allergic lung inflammation BALB/c mouse model assessed as reduction in neutrophils in brochoalveolar lavage fluid at 5 mg/kg, po qd administered on day 29 to 31 post ovalbumin challenge measured 8 hrs post last challenge relative to vehicle-treated control; type: functional; details: Bronchoalveolar lavage; procedure, shortened: as §1
[16] = biological target: Adenosine receptor A2a (Homo sapiens) (UniProt P29274); test: Inhibition of adenosine A2a receptor (unknown origin) at 10 uM; procedure, shortened: as §2
[17] = biological target: Neuronal acetylcholine receptor subunit alpha-7 (Rattus norvegicus, UniProt Q05941); test: Inhibition of biotinylated alpha-bungarotoxin binding to alpha7 nAChR in rat PC12 cells by FACS analysis; type: cell-based, PC-12
Neuronal acetylcholine receptor subunit alpha-7 (Rattus norvegicus, UniProt Q05941), sequence (Q05941 whole entry): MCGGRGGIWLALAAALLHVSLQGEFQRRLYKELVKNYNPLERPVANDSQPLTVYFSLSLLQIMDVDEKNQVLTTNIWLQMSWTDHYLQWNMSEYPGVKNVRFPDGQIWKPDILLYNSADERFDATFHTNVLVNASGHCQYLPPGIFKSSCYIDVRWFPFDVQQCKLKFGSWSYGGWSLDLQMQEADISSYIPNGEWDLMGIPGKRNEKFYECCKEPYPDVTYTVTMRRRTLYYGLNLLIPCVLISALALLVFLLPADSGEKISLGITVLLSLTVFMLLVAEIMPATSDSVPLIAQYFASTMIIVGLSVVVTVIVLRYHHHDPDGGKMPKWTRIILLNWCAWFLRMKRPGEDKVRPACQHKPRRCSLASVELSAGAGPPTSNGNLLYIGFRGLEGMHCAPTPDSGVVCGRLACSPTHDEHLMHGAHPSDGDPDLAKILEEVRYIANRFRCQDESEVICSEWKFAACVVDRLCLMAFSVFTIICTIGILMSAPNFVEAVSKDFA
Procedure, shortened: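 Rat PC12 cells in binding buffer (PBS, 1.0% FBS, 0.02% sodium azide), 0.1% DMSO; biotinylated α-bungarotoxin 10 nM final, 1 h at room temperature; nonspecific binding defined with 1.5 μM unlabeled toxin. After washing, phycoerythrin-streptavidin 1.0 μg/mL final, 15 min in the dark; read by FACS. Screened at 10 and 1 μM, then eight-point 3-fold dilution IC50; mean of two or more experiments.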

[18] = biological target: T3, Neuronal acetylcholine receptor subunit alpha-7; details: 300 uM
[19] = biological target: T4, 5-hydroxytryptamine receptor 3A (Homo sapiens) (UniProt P46098); test: Inhibition of 5-HT3 receptor (unknown origin) at 10 uM; procedure, shortened: as §2
T4 sequence (whole entry): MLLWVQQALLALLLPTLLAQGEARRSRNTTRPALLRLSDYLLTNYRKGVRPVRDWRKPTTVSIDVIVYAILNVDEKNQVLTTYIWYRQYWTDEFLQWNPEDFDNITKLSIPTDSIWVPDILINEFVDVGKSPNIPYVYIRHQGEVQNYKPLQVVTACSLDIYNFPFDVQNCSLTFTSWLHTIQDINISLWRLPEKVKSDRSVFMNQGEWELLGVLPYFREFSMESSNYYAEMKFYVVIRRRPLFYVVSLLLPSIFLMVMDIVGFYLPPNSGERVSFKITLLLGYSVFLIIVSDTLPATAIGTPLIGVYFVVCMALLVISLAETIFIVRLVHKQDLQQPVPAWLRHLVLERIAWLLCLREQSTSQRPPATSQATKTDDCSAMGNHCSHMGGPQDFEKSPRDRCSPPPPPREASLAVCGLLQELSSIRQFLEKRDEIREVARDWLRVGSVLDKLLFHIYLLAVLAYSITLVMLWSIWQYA

CYP3A4 = CYP3A4 (Homo sapiens, UniProt P08684); test: Inhibition of CYP3A4 (unknown origin) at 10 uM; type: ADME; procedure, shortened: as §3
CYP3A4, sequence (P08684 whole entry): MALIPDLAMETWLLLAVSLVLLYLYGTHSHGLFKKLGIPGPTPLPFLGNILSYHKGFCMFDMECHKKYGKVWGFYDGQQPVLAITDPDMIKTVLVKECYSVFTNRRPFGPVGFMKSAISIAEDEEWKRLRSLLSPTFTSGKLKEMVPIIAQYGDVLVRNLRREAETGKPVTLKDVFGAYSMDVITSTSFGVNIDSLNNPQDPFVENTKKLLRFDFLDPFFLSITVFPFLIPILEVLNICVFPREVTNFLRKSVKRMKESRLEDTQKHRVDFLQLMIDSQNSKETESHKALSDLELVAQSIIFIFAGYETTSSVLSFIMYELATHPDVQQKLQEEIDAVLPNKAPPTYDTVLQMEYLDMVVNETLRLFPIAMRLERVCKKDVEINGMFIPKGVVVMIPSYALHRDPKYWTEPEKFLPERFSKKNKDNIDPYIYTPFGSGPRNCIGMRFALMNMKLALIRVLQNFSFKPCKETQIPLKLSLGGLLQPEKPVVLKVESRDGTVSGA

Mus musculus [20] = test: Antiinflammatory activity against ovalbumin-induced allergic lung inflammation BALB/c mouse model assessed as reduction in eosinophils in brochoalveolar lavage fluid at 1 mg/kg, po bid administered on day 29 to 31 post ovalbumin challenge measured 8 hrs post last challenge relative to vehicle-treated control; type: functional; procedure, shortened: as §1
Mus musculus [21] = test: Antiinflammatory activity against ovalbumin-induced allergic lung inflammation BALB/c mouse model assessed as reduction in neutrophils in brochoalveolar lavage fluid at 1 mg/kg, po bid administered on day 29 to 31 post ovalbumin challenge measured 8 hrs post last challenge relative to vehicle-treated control; type: functional; details: Bronchoalveolar lavage; procedure, shortened: as §1
[22] = biological target: T1, Neuronal acetylcholine receptor; alpha4/beta2; test: Agonist activity at alpha4beta2 nAChR (unknown origin)
Mus musculus [23] = test: Antiinflammatory activity against ovalbumin-induced allergic lung inflammation BALB/c mouse model assessed as reduction in total blood cells in brochoalveolar lavage fluid at 10 mg/kg, po bid administered on day 29 to 31 post ovalbumin challenge measured 8 hrs post last challenge relative to vehicle-treated control; type: functional, organism-based; set-up: dose 10 mg/kg; procedure, shortened: as §1
hERG (KCNH2) = hERG (KCNH2) (Homo sapiens, UniProt Q12809); test: Inhibition of human ERG at 1 uM by whole-cell voltage clamp assay
hERG (KCNH2), sequence (Q12809 whole entry): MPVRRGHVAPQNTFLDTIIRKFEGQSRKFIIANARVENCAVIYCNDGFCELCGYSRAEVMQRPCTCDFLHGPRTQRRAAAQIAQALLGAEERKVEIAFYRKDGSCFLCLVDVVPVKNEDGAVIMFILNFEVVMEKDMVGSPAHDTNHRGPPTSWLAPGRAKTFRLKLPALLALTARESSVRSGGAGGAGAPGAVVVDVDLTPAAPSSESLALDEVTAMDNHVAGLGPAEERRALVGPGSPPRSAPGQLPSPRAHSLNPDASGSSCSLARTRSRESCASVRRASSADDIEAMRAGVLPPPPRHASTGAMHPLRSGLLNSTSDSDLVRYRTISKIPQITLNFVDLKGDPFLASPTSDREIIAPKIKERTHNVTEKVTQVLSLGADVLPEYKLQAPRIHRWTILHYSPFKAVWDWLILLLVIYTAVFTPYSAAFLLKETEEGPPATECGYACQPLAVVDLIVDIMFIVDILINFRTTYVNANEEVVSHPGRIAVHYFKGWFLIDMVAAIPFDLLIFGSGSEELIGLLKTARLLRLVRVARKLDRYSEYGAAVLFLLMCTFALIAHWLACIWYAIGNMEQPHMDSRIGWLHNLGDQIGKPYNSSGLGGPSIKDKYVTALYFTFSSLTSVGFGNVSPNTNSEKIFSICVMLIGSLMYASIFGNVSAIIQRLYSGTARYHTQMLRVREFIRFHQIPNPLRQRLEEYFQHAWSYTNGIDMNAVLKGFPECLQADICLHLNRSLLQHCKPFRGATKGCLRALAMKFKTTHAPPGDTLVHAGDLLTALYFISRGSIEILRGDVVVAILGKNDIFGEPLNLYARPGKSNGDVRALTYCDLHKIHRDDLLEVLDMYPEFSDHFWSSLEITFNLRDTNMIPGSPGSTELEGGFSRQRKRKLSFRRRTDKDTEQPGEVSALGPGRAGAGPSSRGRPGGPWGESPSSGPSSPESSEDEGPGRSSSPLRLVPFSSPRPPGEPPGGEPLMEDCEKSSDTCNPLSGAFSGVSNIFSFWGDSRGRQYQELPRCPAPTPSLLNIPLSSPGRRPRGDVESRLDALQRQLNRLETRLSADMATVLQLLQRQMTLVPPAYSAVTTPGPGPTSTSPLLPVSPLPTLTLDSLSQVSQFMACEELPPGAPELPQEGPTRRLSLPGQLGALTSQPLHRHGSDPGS

Mus musculus [24] = test: Antiinflammatory activity against ovalbumin-induced allergic lung inflammation BALB/c mouse model assessed as reduction in neutrophils in brochoalveolar lavage fluid at 10 mg/kg, po bid administered on day 29 to 31 post ovalbumin challenge measured 8 hrs post last challenge relative to vehicle-treated control; type: functional, organism-based; set-up: dose 10 mg/kg; details: Bronchoalveolar lavage; procedure, shortened: as §1
Mus musculus [25] = test: Antiinflammatory activity against ovalbumin-induced allergic lung inflammation BALB/c mouse model assessed as reduction in eosinophils in brochoalveolar lavage fluid at 10 mg/kg, po bid administered on day 29 to 31 post ovalbumin challenge measured 8 hrs post last challenge relative to vehicle-treated control; type: functional, organism-based; set-up: dose 10 mg/kg; procedure, shortened: as §1
[26] = biological target: T1, Neuronal acetylcholine receptor; alpha4/beta2; test: Inhibition of human alpha4beta2 nAChR at 10 uM by binding assay

SMILES	inhibition [7] [%]	inhibition at 10 µM (CYP2C19) [%]	inhibition at 10 µM (CYP2D6) [%]	inhibition at 10 µM (CYP2C9) [%]	inhibition at 10 µM (CYP1A2) [%]	pIC50 [17]	inhibition [19] [%]	inhibition at 10 µM (CYP3A4) [%]	inhibition at 1 µM (hERG (KCNH2)) [%]	inhibition [26] [%]	other results
Cl.c1cncc(OC[C@H]2CNCCN2c2nc3ncccc3o2)c1	1	9	1	22	25	8.26	43	5			bioavailability [1]: 50%; inhibition in vivo at 1 mg/kg (Mus musculus [2]): 60%; clearance [3]: 72 mL/min/kg; pIC50 [4]: 7.24; half-life [5]: 98 min; Activity [6]: inactive; inhibition in vivo at 1 mg/kg (Mus musculus [8]): 64%; inhibition in vivo at 5 mg/kg (Mus musculus [9]): 60%; inhibition in vivo at 1 mg/kg (Mus musculus [10]): 90%; pEC50 [11]: 6.70; half-life [12]: 19 min; inhibition (Mus musculus [13]): inactive; Cmax [14]: 2530 nM; inhibition in vivo at 5 mg/kg (Mus musculus [15]): 78%; inhibition [16]: 50%; Emax [18]: 85%
COc1ccc(NC(=O)N2CCNC[C@H]2COc2cccnc2)cc1	2					4.74	7				inhibition (Mus musculus [20]): inactive; inhibition (Mus musculus [21]): inactive
c1cncc(OC[C@@H]2CCN2)c1											pKi [22]: 10.28
COc1ccc(NC(=O)N2CCNCC2COc2cccnc2)cc1 (racemic)	-8	17	0	14	11	7.22	23	7	15	33	inhibition (Mus musculus [23]): Active; inhibition (Mus musculus [24]): Active; inhibition (Mus musculus [25]): Active
O=C(Nc1ccc(Br)cc1F)N1CCNCC1COc1cccnc1 (racemic)	7	32	41	7	13	7.38	47	58	18	30	
O=C(c1ccccc1)c1ccc(NC(=O)N2CCNCC2COc2cccnc2)cc1 (racemic)	10	49	7	62	16	7.39	16	23	40	18	
